Source: ChEMBL document CHEMBL1921792, “Synthesis and anticonvulsant activity of trans- and cis-2-(2,6-dimethylphenoxy)-N-(2- or 4-hydroxycyclohexyl)acetamides and their amine analogs” (Bioorg Med Chem, 2011)
Each block holds one molecule with its values, some of them ahead of it. Activity calls are given as the source filed them.

Columns and labels:
Rattus norvegicus [1] = experiment: Neurotoxicity in rat assessed as neurological deficit at 30 mg/kg, po after 2 hrs […]; type: toxicity, organism-based; design: dose 30 mg/kg, route oral; settings: in vivo
Method in brief: (§1)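 Rats given the compound, suspended in 0.5% methylcellulose, by the stated route and dose. Neurological deficit was recorded at the listed times as ataxia and loss of placing response and muscle tone. Reported as number of rats showing toxicity/number tested.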

Mus musculus [2] = experiment: Neurotoxicity in mouse assessed as inability to maintain equilibrium on rotarod at 30 mg/kg, ip after 4 hrs by rotarod test; type: toxicity, organism-based; design: dose 30 mg/kg, route intraperitoneal; settings: in vivo
Method in brief: (§2)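 Drug given ip to mice as a suspension in 0.5% methylcellulose. At the stated time after dosing, each mouse was placed on a 1 inch knurled rod turning at 6 rpm. Neurotoxicity = inability to stay balanced at least 1 min in each of three trials. Scored as animals toxic/animals tested in small groups.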

Mus musculus [3] = experiment: Anticonvulsant activity against subcutaneous pentylenetetrazole-induced seizures in mouse at 100 mg/kg, ip after 0.5 hrs; type: functional, organism-based; design: dose 100 mg/kg
Method in brief: (§3)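 Phase I screen in mice. Compound given ip as a suspension in 0.5% methylcellulose, read at 30 min and 4 h. Pentylenetetrazole 85 mg/kg in 0.9% NaCl was injected sc into the posterior midline and animals watched ≥30 min. Protection meant no clonic spasm lasting ≥5 s. Groups of 1–8 animals; result is protected/tested.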

Mus musculus [4] = experiment: Anticonvulsant activity in mouse assessed as protection against maximal electric shock-induced seizures at 30 mg/kg, ip after 4 hrs; type: functional, organism-based; design: dose 30 mg/kg
Method in brief: (§4)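 Phase I maximal electroshock screen in mice. Compound given ip as a suspension in 0.5% methylcellulose at 30, 100 or 300 mg/kg, tested at 30 min and 4 h. Small groups (1–8); result is number protected/number tested.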

Rattus norvegicus [5] = experiment: Neurotoxicity in rat assessed as neurological deficit at 30 mg/kg, po after 1 hr […]; type: toxicity, organism-based; design: dose 30 mg/kg, route oral; settings: in vivo; method in brief: as §1
Rattus norvegicus [6] = experiment: Neurotoxicity in rat assessed as neurological deficit at 30 mg/kg, po after 4 hrs by rotarod test; type: toxicity, organism-based; design: dose 30 mg/kg, route oral; settings: in vivo; method in brief: as §1
Rattus norvegicus [7] = experiment: Neurotoxicity in rat assessed as neurological deficit at 30 mg/kg, po after 0.5 hrs […]; type: toxicity, organism-based; design: dose 30 mg/kg, route oral; settings: in vivo; method in brief: as §1
Mus musculus [8] = experiment: Neurotoxicity in mouse assessed as inability to maintain equilibrium on rotarod at 30 mg/kg, ip after 0.5 hrs by rotarod test; type: toxicity, organism-based; design: dose 30 mg/kg, route intraperitoneal; settings: in vivo; method in brief: as §2
Mus musculus [9] = experiment: Anticonvulsant activity against subcutaneous pentylenetetrazole-induced seizures in mouse at 30 mg/kg, ip after 0.5 hrs; type: functional, organism-based; design: dose 30 mg/kg; method in brief: as §3
Mus musculus [10] = experiment: Anticonvulsant activity against subcutaneous pentylenetetrazole-induced seizures in mouse at 30 mg/kg, ip after 4 hrs; type: functional, organism-based; design: dose 30 mg/kg; method in brief: as §3
Mus musculus [11] = experiment: Anticonvulsant activity in mouse assessed as protection against maximal electric shock-induced seizures at 30 mg/kg, ip after 0.5 hrs; type: functional, organism-based; design: dose 30 mg/kg; method in brief: as §4
Mus musculus [12] = experiment: Anticonvulsant activity in mouse assessed as protection against maximal electric shock-induced seizures at 300 mg/kg, ip after 4 hrs; type: functional, organism-based; design: dose 300 mg/kg; method in brief: as §4
Mus musculus [13] = experiment: Neurotoxicity in mouse assessed as inability to maintain equilibrium on rotarod at 100 mg/kg, ip after 4 hrs by rotarod test; type: toxicity, organism-based; design: dose 100 mg/kg, route intraperitoneal; settings: in vivo; method in brief: as §2
Mus musculus [14] = experiment: Anticonvulsant activity against subcutaneous pentylenetetrazole-induced seizures in mouse at 100 mg/kg, ip after 4 hrs; type: functional, organism-based; design: dose 100 mg/kg; method in brief: as §3
Mus musculus [15] = experiment: Anticonvulsant activity against subcutaneous pentylenetetrazole-induced seizures in mouse at 300 mg/kg, ip after 4 hrs; type: functional, organism-based; design: dose 300 mg/kg; method in brief: as §3
Mus musculus [16] = experiment: Anticonvulsant activity in mouse assessed as protection against maximal electric shock-induced seizures at 300 mg/kg, ip after 0.5 hrs; type: functional, organism-based; design: dose 300 mg/kg; method in brief: as §4
Rattus norvegicus [17] = experiment: Neurotoxicity in rat assessed as neurological deficit at 30 mg/kg, po after 0.25 hrs […]; type: toxicity, organism-based; design: dose 30 mg/kg, route oral; settings: in vivo; method in brief: as §1
Rattus norvegicus [18] = experiment: Anticonvulsant activity in rat assessed as protection against maximal electric shock-induced seizures at 30 mg/kg, po after 0.25 hrs; type: functional, organism-based; design: dose 30 mg/kg
Method in brief: (§5)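 MES test in rats dosed orally at 30 mg/kg as a suspension in 0.5% methylcellulose, read at 0.25–4 h. Four rats per time point; result is protected/tested.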

Mus musculus [19] = experiment: Neurotoxicity in mouse assessed as inability to maintain equilibrium on rotarod at 300 mg/kg, ip after 4 hrs by rotarod test; type: toxicity, organism-based; design: dose 300 mg/kg, route intraperitoneal; settings: in vivo; method in brief: as §2
Mus musculus [20] = experiment: Anticonvulsant activity against subcutaneous pentylenetetrazole-induced seizures in mouse at 300 mg/kg, ip after 0.5 hrs; type: functional, organism-based; design: dose 300 mg/kg; method in brief: as §3
Mus musculus [21] = experiment: Anticonvulsant activity in mouse assessed as protection against maximal electric shock-induced seizures at 100 mg/kg, ip after 4 hrs; type: functional, organism-based; design: dose 100 mg/kg; method in brief: as §4
Mus musculus [22] = experiment: Anticonvulsant activity in mouse assessed as protection against maximal electric shock-induced seizures at 100 mg/kg, ip after 0.5 hrs; type: functional, organism-based; design: dose 100 mg/kg; method in brief: as §4
Mus musculus [23] = experiment: Anticonvulsant activity in mouse assessed as protection against maximal electric shock-induced seizures at 90 mg/kg, ip after 0.25 hrs; type: functional, organism-based; design: dose 90 mg/kg
Method in brief: (§6)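 Time-to-peak-effect assay: MES protection read at 0.25–4 h after dosing. Mice ip (60–130 mg/kg), rats po (15 or 30 mg/kg) or ip (30 mg/kg). Groups of 4–8; result is protected/tested.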

Mus musculus [24] = experiment: Anticonvulsant activity in mouse assessed as protection against maximal electric shock-induced seizures at 130 mg/kg, ip after 0.25 hrs; type: functional, organism-based; design: dose 130 mg/kg; method in brief: as §6
Rattus norvegicus [25] = experiment: Anticonvulsant activity in rat assessed as protection against maximal electric shock-induced seizures at 30 mg/kg, po after 0.5 hrs; type: functional, organism-based; design: dose 30 mg/kg; method in brief: as §5
Rattus norvegicus [26] = experiment: Anticonvulsant activity in fully kindled rat hippocampus assessed as protection against focal seizures at 100 mg/kg, ip after 45 mins; type: functional, organism-based; design: dose 100 mg/kg
Method in brief: (§7)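 Rat hippocampus kindled with 50 Hz AC, […] for 1 s, every 0.5 h for 6 h, every other day for 10 days (60 cycles), reaching Racine stage 5. Compound 100 mg/kg ip; seizures re-induced at 15–135 min. Racine score below 3 counts as protection.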

Mus musculus [27] = experiment: Anticonvulsant activity against subcutaneous pentylenetetrazole-induced seizures in mouse assessed as increase in tonic threshold at 106 mg/kg, ip by threshold tonic extension test; type: functional, organism-based; design: dose 106 mg/kg
Method in brief: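 Threshold tonic extension test in mice. The compound was given ip, then pentylenetetrazol was infused until the first twitch and the first clonus. PTZ dose was calculated from the infusion speed. Mean of 8 animals ± S.E.M.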

Mus musculus [28] = experiment: Anticonvulsant activity in mouse assessed as protection against maximal electric shock-induced seizures at 130 mg/kg, ip after 4 hrs; type: functional, organism-based; design: dose 130 mg/kg; method in brief: as §6
Rattus norvegicus [29] = experiment: Anticonvulsant activity in fully kindled rat hippocampus assessed as protection against focal seizures at 100 mg/kg, ip after 15 mins; type: functional, organism-based; design: dose 100 mg/kg; method in brief: as §7
Mus musculus [30] = species on record: Mus musculus; experiment: Activation of kainate receptor in mouse cortical neurons assessed as potentiation of kainate-induced effect at 100 umol at -70 mV holding potential by whole-cell patch clamp electrophysiological assay relative to control
Method in brief: (§8)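 Whole-cell patch clamp on primary cultured murine cortical neurons, borosilicate glass electrodes. Responses to GABA, NMDA or kainate were recorded with the compound present, as % of control stimulation. Compound at 100 µmol, holding potential -70 mV. Significance p < 0.05.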

Mus musculus [31] = species on record: Mus musculus; experiment: Activation of GABA receptor in mouse cortical neurons assessed as potentiation of GABA-induced effect at 100 umol at -70 mV holding potential by whole-cell patch clamp electrophysiological assay relative to control; method in brief: as §8
Mus musculus [32] = experiment: Anticonvulsant activity in mouse assessed as protection against maximal electric shock-induced seizures at 130 mg/kg, ip after 2 hrs; type: functional, organism-based; design: dose 130 mg/kg; method in brief: as §6
Mus musculus [33] = species on record: Mus musculus; experiment: Activation of NMDA receptor in mouse cortical neurons assessed as potentiation of NMDA/glycine-induced effect at 100 umol at -70 mV holding potential by whole-cell patch clamp electrophysiological assay relative to control; method in brief: as §8
N1E-115 [34] = experiment: Blockade of voltage-gated sodium channel in mouse N1E-115 cells assessed as stimulation at 100 umol at -60 mV holding potential by whole-cell patch clamp electrophysiological assay relative to control; type: cell-based
N1E-115 [35] = experiment: Blockade of voltage-gated sodium channel in mouse N1E-115 cells assessed as stimulation at 100 umol at -90 mV holding potential by whole-cell patch clamp electrophysiological assay relative to control; type: cell-based
Method in brief: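 Whole-cell patch clamp with borosilicate glass electrodes on single cultured N1E-115 neuroblastoma cells. Compound at 100 µmol, holding potential -90 mV. Voltage-dependent sodium current expressed as % of control stimulation (no compound). Results from 5–8 cells averaged with SEM; significance by Student's t-test.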

Mus musculus [36] = experiment: Anticonvulsant activity in mouse assessed as protection against maximal electric shock-induced seizures at 130 mg/kg, ip after 0.5 hrs; type: functional, organism-based; design: dose 130 mg/kg; method in brief: as §6

SMILES: Cc1cccc(C)c1OCC(=O)N[C@@H]1CCCC[C@H]1O.O=C(O)C(O)C(O)C(=O)O
Activity (Rattus norvegicus [1]): Non-toxic | Activity (Mus musculus [2]): Non-toxic | Activity (Mus musculus [3]): inactive | Activity (Mus musculus [4]): inactive | Activity (Rattus norvegicus [5]): Non-toxic | Activity (Rattus norvegicus [6]): Non-toxic | Activity (Rattus norvegicus [7]): Non-toxic | Activity (Mus musculus [8]): Non-toxic | Activity (Mus musculus [9]): inactive | Activity (Mus musculus [10]): inactive | Activity (Mus musculus [11]): inactive | Activity (Mus musculus [12]): inactive | Activity (Mus musculus [13]): Non-toxic | Activity (Mus musculus [14]): inactive | Activity (Mus musculus [15]): inactive | Activity (Mus musculus [16]): Active | Activity (Rattus norvegicus [17]): Non-toxic | Activity (Rattus norvegicus [18]): inactive | Activity (Mus musculus [19]): Non-toxic | Activity (Mus musculus [20]): inactive | Activity (Mus musculus [21]): inactive | Activity (Mus musculus [22]): inactive

Activity (Mus musculus [30]): 98% | Activity (Mus musculus [31]): 179% | Activity (Mus musculus [33]): 104%
SMILES: Cc1cccc(C)c1OCC(=O)NC1CCCCC1O (racemic; 1)
Activity (Mus musculus [23]): Active | Activity (Mus musculus [24]): Active | Activity (Rattus norvegicus [25]): Active | Activity (Rattus norvegicus [26]): Active | Activity (Mus musculus [4]): inactive | Activity (Mus musculus [27]): Active | Activity (Mus musculus [28]): inactive | Activity (Mus musculus [9]): inactive | Activity (Rattus norvegicus [29]): Active | Activity (Mus musculus [10]): inactive | Activity (Mus musculus [11]): inactive | Activity (Mus musculus [12]): inactive | Activity (Mus musculus [14]): inactive | Activity (Mus musculus [32]): inactive | Activity (Rattus norvegicus [18]): Active | Activity (Mus musculus [20]): Active | Activity (N1E-115 [34]): 39% | Activity (Mus musculus [21]): inactive | Activity (N1E-115 [35]): 85% | Activity (Mus musculus [36]): Active
